Measured values from different studies.
Protocols differ between the studies behind these lines. pIC50: −log10 of the molar value.
TDP1: Tyrosyl-DNA phosphodiesterase 1 (TDP1, Homo sapiens, UniProt Q9NUW8)
PRMT3: Protein arginine N-methyltransferase 3 (PRMT3, Homo sapiens, UniProt O60678)
PDE7A: High affinity 3',5'-cyclic-AMP phosphodiesterase 7A (PDE7A, Homo sapiens, UniProt Q13946)
MAOA: Amine oxidase [flavin-containing] A (MAOA, Homo sapiens, UniProt P21397)
SLC22A6: Solute carrier family 22 member 6 (SLC22A6, Homo sapiens, UniProt Q4U2R8)
NTRK1: High affinity nerve growth factor receptor (NTRK1, Homo sapiens, UniProt P04629)
LDHA: L-lactate dehydrogenase A chain (LDHA, Homo sapiens, UniProt P00338)
PTPN1: Tyrosine-protein phosphatase non-receptor type 1 (PTPN1, Homo sapiens, UniProt P18031)

Cc1ccc(C(=O)Nc2ccc(S(=O)(=O)O)c3cc(S(=O)(=O)O)cc(S(=O)(=O)O)c23)cc1NC(=O)c1cccc(NC(=O)Nc2cccc(C(=O)Nc3cc(C(=O)Nc4ccc(S(=O)(=O)O)c5cc(S(=O)(=O)O)cc(S(=O)(=O)O)c45)ccc3C)c2)c1 — pIC50 (P2X purinoceptor 4 (P2RX4, Homo sapiens, UniProt Q99571); calcium signal; antagonist): 4.35
CCN(CC)CCCOc1cc2cc3c(cc2c2nc(OC)c4cc(OC)c(OC)cc4c12)OCO3 — pIC50 (TDP1; enzyme activity; inhibitor; fluorescence): 5.27
CCCCN1/C(=C/C=C/c2sc3ccc(Br)cc3[n+]2CCCC)Sc2ccc(Br)cc21 — pIC50 (PRMT3; enzyme activity; inhibitor; radiometric): 5.50
Clc1ccc2c(c1)N(CCCN1CCN(CCCc3ccccc3)CC1)c1ccccc1S2 — pIC50 (Glutathione reductase, mitochondrial (GSR, Homo sapiens, UniProt P00390); enzyme activity; inhibitor; absorbance): < 4.00
O=C1NC(=O)/C(=C/c2ccc(OCCNc3nc4c(cnn4C4CCCC4)c(=O)[nH]3)c(F)c2)S1 — pIC50 (PDE7A; enzyme activity; inhibitor): 7.57
Cc1c(C)c2c(c(C)c1O)CCC(C)(COc1ccc(CC3SC(=O)NC3=O)cc1)O2 (centres unmarked) — pIC50 (Peroxisome proliferator-activated receptor delta (PPARD, Homo sapiens, UniProt Q03181); enzyme activity; inhibitor): 4.34
CSc1ccc(/C=C2/C(C)=C(CC(=O)O)c3cc(F)ccc32)cc1 — pIC50 (PDE7A; enzyme activity; inhibitor): < 4.00
CCOc1ccc2c(-c3cc(C)nc(Nc4cc(OC)cc(C(F)(F)F)c4)n3)cnn2n1 — pIC50 (Homeodomain-interacting protein kinase 4 (HIPK4, Homo sapiens, UniProt Q8NE63); enzyme activity; inhibitor): < 5.00
O=C(c1ccc(O)cc1O)[C@H](O)[C@@H](O)c1ccc(O)cc1 — pIC50 (MAOA; enzyme activity; inhibitor): 6.21
Nc1ncnc2c1ncn2[C@@H]1O[C@H](CSCCCNC(=O)NCc2ccccc2)[C@@H](O)[C@H]1O — pIC50 (PRMT3; enzyme activity; inhibitor; fluorescence): 4.15
C[C@H]1Oc2cc(cnc2N)-c2c(nn(C)c2C#N)CN(C)C(=O)c2ccc(F)cc21 — pIC50 (Focal adhesion kinase 1 (PTK2, Homo sapiens, UniProt Q05397); enzyme activity; inhibitor; radiometric): 8.40
OC[C@H]1O[C@@H](n2cnc3c(NCCCc4ccccc4)ncnc32)[C@H](O)[C@@H]1O — pIC50 (PRMT3; enzyme activity; inhibitor; fluorescence): < 4.00
O=C(c1ccccc1)c1ccc2n1CCC2C(=O)O (centres unmarked) — pIC50 (SLC22A6; transporter uptake; inhibitor): 6.19
CCn1ncc2c1-c1cnc(N)c(c1)O[C@H](C)c1cc(F)ccc1-c1nn(C)nc1C2 — pIC50 (NTRK1; enzyme activity; inhibitor): 6.59
CC[C@@H](C)[C@@H](NC(=O)[C@@H](CCC(N)=O)NC(=O)[C@H](NC(C)=O)C(C)C)C(=O)N[C@@H](C(=O)N[C@H](Cc1ccc(O)cc1)C(=O)N[C@H](CCCCN)C(N)=O)C(C)C — pIC50 (Insulin (INS, Homo sapiens, UniProt P01308); enzyme activity; inhibitor; pH 7.4): ~4.12
CCCCN1/C(=C/C=C(Br)/C=C/C2=[N+](CCCC)c3ccc(Br)cc3C2(C)C)C(C)(C)c2cc(Br)ccc21 — pIC50 (PRMT3; enzyme activity; inhibitor; radiometric): 5.39
CCOC(F)(F)c1nnc2cnc(-c3cnc(OCC(F)(F)F)c(F)c3)cn12 — pIC50 (Sodium channel protein type 1 subunit alpha (SCN1A, Homo sapiens, UniProt P35498); ion current; inhibitor; patch clamp): 6.17
C[C@@H]1C[C@H]2O[C@@H]2CC/C=C/C(=O)Cc2cc(O)cc(O)c2C(=O)O1 — pIC50 (Mitogen-activated protein kinase kinase kinase 7 (MAP3K7, Homo sapiens, UniProt O43318); enzyme activity; inhibitor; ATP luminescence): < 5.00
Nc1ncnc2c1ncn2[C@@H]1O[C@H](CSCCNC(=O)NC2CCCCC2)[C@@H](O)[C@H]1O — pIC50 (PRMT3; enzyme activity; inhibitor; fluorescence): < 4.00
O=c1oc(Cl)c(Cl)c2ccccc12 — pIC50 (Rhomboid protease AarA (Providencia stuartii, UniProt P46116); enzyme activity; inhibitor): 4.27
C=CC(=O)Nc1cc(Nc2nccc(Nc3cc(Cl)c(F)cc3C(C)(C)O)n2)c(OC)cc1N1CC[C@@H](N(C)C)C1 — pIC50 (NTRK1; enzyme activity; inhibitor; with preincubation): < 5.00
CN1CCN(c2ccc(Nc3ncc4cc(C#N)c(=O)n(C5CCCC5)c4n3)cc2)CC1 — pIC50 (Serine/threonine-protein kinase MARK2 (MARK2, Homo sapiens, UniProt Q7KZI7); enzyme activity; inhibitor): 6.25
COc1cc(/C=C/C(=O)N2CCC(Cc3ccccc3)CC2)ccc1OC1CCCCC1 — pIC50 (MAOA; enzyme activity; inhibitor; fluorescence): 4.19
CCS(=O)(=O)N1CC(CC#N)(n2cc(-c3ncnc4[nH]ccc34)cn2)C1 — pIC50 (SLC22A6; transporter uptake; inhibitor): < 4.00
O=c1oc2c(cc1O)oc(=O)c1cc(O)c(O)c(O)c12 — pIC50 (LDHA; enzyme activity; inhibitor; pH 7.4): 3.98
COc1cc2c(OC)nc3c4cc5c(cc4cc(OCCCN4CCC(N6CCCCC6)CC4)c3c2cc1OC)OCO5 — pIC50 (TDP1; enzyme activity; inhibitor; fluorescence): 5.19
C[C@H](NC(=O)[C@@H](c1cccnc1)N(C(=O)CCl)c1ccc(-n2cccc2)cc1)c1ccccc1 — pIC50 (Replicase polyprotein 1ab, main protease (rep, Severe acute respiratory syndrome coronavirus 2, UniProt P0DTD1); enzyme activity; inhibitor; FRET): 7.30
COc1cc2c(OC)nc3c4cc5c(cc4cc(OCCCN(C)C)c3c2cc1OC)OCO5 — pIC50 (TDP1; enzyme activity; inhibitor; fluorescence): 5.77
COc1cc(-c2cc(=O)c3c(O)c(OC)c(O[C@@H]4O[C@H](CO)[C@@H](O)[C@H](O)[C@H]4O[C@@H]4O[C@H](CO)[C@@H](O)[C@H](O)[C@H]4O)cc3o2)ccc1O — pIC50 (LDHA; enzyme activity; inhibitor; pH 7.4): 3.59
CC(C)(C)OC(=O)N1CCN(C(=O)C(=O)CC(=O)c2cccc(N(Cc3ccccc3)Cc3ccccc3)c2)CC1 — pIC50 (PTPN1; enzyme activity; inhibitor; absorbance; pH 7): 5.04
CC1=C[C@@]2(C[C@H](C)[C@H]3CC=C(C)C(=O)[C@@H]3O2)OC1=O — pIC50 (PTPN1; enzyme activity; inhibitor): < 3.30
Nc1ncnc2c1ncn2[C@@H]1O[C@H](CSCCNC(=O)NCc2ccccc2)[C@@H](O)[C@H]1O — pIC50 (PRMT3; enzyme activity; inhibitor; fluorescence): 6.28
Fc1ccc(CN(CC(F)(F)F)C2CCN(CCCc3c[nH]c4ccc(Cn5cncn5)cc34)CC2)cc1 — pIC50 (Voltage-dependent T-type calcium channel subunit alpha-1I (CACNA1I, Homo sapiens, UniProt Q9P0X4); ion current; patch clamp): 9.15
O=C(O)c1ccc(Nc2c(-c3ccc(S(=O)(=O)O)cc3)nc3ccccn23)cc1 — pIC50 (TDP1; enzyme activity; inhibitor): < 4.00
Nc1ncnc2c1ncn2[C@@H]1O[C@H](CSCCNC(=O)NCc2ccc(F)cc2)[C@@H](O)[C@H]1O — pIC50 (PRMT3; enzyme activity; inhibitor; fluorescence): 5.23
COc1cc(C[C@H]2C(=O)OC[C@@H]2Cc2ccc(OC)c(OC)c2)ccc1O — pIC50 (Cone cGMP-specific 3',5'-cyclic phosphodiesterase subunit alpha' (PDE6C, Homo sapiens, UniProt P51160); enzyme activity; inhibitor): < 4.70
O=C1C[C@@H](c2cc(O)cc(O)c2)Oc2cc(O)ccc21 — pIC50 (MAOA; enzyme activity; inhibitor): 4.87
O=C(Nc1cccc(NS(=O)(=O)c2ccc3oc4cc([N+](=O)[O-])ccc4c3c2)c1)C1(O)CC1 — pIC50 (LDHA; enzyme activity; inhibitor): 6.12
